Results: ChEMBL document CHEMBL5120833, “Structure-based design of novel donepezil-like hybrids for a multi-target approach to the therapy of Alzheimer's disease” (Eur J Med Chem, 2022)
Activity calls are given as the source filed them. The calls are words filed in the database; no cut-off is given here.

What was measured:
[1] = biological target: T1, Fatty-acid amide hydrolase 1 (Homo sapiens, UniProt O00519); assay: Inhibition of human recombinant FAAH using AMC-AA as substrate preincubated with enzyme for 10 mins followed by substrate addition for 2 hrs by fluorometric analysis
T1 sequence (O00519 whole entry): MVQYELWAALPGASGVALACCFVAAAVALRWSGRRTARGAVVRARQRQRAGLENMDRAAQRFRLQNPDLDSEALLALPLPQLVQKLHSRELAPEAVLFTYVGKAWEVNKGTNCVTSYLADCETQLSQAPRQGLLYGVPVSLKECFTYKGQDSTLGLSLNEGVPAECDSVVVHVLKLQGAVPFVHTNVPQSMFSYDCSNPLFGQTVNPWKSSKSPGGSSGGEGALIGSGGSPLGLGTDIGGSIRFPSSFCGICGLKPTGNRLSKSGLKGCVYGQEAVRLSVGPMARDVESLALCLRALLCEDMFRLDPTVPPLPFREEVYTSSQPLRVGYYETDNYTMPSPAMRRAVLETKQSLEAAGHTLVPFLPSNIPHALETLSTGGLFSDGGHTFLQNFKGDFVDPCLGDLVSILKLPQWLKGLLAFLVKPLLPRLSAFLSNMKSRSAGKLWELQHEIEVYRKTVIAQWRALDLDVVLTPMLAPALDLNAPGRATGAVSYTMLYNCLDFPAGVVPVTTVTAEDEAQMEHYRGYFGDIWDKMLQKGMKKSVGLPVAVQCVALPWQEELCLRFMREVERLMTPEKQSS
Procedure, shortened: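 Human recombinant FAAH preincubated with inhibitor at several concentrations for 10 min at room temperature with orbital shaking in Tris-HCl 125 mM, Na2EDTA 1 mM, pH 9.0. AMC-AA substrate (5 µM final) added, then 2 h at 37 °C with fluorescence read every 30 s (ex 340, em 450 nm). Percent inhibition taken against no-inhibitor and no-enzyme wells. IC50 given as mean ± SEM of at least two independent triplicate runs.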

Acetylcholinesterase [2] = biological target: T2, Acetylcholinesterase (Homo sapiens, UniProt P22303); assay: Inhibition of human AChE by Ellman's spectrophotometric method
T2 sequence (P22303 whole entry): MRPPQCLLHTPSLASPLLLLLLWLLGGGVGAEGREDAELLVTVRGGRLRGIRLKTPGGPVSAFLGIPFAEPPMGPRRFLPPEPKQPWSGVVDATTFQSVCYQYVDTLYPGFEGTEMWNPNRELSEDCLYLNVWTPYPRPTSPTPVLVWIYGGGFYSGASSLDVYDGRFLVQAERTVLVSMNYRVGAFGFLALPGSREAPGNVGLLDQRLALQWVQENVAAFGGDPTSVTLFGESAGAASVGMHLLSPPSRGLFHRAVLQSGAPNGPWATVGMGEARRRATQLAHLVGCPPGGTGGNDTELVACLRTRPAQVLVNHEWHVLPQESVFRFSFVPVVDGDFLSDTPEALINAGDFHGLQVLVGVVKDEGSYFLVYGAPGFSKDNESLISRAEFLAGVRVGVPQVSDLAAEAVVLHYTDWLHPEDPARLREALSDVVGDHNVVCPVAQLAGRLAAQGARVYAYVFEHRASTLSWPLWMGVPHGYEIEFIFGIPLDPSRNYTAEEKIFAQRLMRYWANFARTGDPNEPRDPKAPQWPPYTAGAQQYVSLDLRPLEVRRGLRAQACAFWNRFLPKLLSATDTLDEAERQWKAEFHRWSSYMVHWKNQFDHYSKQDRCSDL

Cholinesterase [3] = biological target: T3, Cholinesterase (Homo sapiens, UniProt P06276); assay: Inhibition of human BuChE by Ellman's spectrophotometric method
T3 sequence (P06276 whole entry): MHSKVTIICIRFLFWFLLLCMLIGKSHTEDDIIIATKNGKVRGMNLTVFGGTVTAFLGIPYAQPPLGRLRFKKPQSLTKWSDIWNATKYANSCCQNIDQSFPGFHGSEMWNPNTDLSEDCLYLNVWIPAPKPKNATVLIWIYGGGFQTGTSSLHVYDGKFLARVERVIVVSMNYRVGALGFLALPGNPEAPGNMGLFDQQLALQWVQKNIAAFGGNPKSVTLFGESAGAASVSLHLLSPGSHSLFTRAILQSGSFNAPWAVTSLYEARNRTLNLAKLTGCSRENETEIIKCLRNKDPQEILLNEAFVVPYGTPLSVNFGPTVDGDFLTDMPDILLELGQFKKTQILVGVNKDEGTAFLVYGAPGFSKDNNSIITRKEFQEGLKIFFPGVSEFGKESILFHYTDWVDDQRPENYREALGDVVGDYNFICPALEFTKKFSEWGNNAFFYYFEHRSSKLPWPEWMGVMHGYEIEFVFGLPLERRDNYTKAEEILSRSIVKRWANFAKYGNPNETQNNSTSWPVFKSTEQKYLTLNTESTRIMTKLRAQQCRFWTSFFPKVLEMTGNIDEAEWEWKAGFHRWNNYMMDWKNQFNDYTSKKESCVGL
Procedure, shortened: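 Human BChE, modified Ellman spectrophotometric assay in 96-well format. Incubations were run in duplicate. IC50 was determined for inhibitors giving >60% inhibition, from seven final concentrations (10⁻⁵ to 10⁻¹¹ M) diluted in work buffer from a 1000 μM DMSO stock. Values are the mean ± SEM of three independent experiments.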

[4] = biological target: Amyloid-beta precursor protein (Homo sapiens) (UniProt P05067); assay: Inhibition of amyloid beta (1 to 40) (unknown origin) aggregation at 100 uM incubated for 2 hrs by Thioflavin T based fluorometric assay
Chain of Amyloid-beta precursor protein (Homo sapiens) (P05067 whole entry): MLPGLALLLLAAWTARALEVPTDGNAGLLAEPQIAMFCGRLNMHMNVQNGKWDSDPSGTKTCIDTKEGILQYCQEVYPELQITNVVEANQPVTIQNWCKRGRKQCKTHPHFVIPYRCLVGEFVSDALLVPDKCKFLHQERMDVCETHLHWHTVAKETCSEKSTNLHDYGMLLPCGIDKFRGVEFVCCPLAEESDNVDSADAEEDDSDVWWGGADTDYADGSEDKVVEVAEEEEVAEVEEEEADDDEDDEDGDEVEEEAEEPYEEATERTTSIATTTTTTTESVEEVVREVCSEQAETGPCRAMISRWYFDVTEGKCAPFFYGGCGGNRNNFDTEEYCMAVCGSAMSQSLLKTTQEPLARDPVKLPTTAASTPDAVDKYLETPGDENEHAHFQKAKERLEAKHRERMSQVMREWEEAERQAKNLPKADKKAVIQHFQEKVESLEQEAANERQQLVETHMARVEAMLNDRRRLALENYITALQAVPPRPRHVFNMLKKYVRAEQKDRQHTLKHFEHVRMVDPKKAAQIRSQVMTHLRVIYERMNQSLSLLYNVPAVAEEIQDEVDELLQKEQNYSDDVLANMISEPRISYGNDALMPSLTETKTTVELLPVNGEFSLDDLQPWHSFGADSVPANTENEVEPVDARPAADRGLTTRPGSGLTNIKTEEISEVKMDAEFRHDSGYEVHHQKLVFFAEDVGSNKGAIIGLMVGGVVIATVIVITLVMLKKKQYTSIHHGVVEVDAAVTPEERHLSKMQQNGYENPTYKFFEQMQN
Procedure, shortened: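 Aβ40 (30 µM final) co-incubated with inhibitor (100 µM final) in PBS pH 7.4 containing 2% HFIP, 2 h at 25 °C. Thioflavin T (25 µM) then added and fluorescence read. Run in triplicate, reported as mean ± SEM.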

[5] = Cytotoxicity against human SH-SY5Y cells assessed as inhibition of cell viability incubated for 24 hrs by MTT assay; format: toxicity, cell-based
Procedure, shortened: (§1)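 Cells from ATCC; SH-SY5Y grown in 1:1 MEM/Ham's F12, HepG2 in MEM with NEAA, both with 10% heat-inactivated FBS, glutamine, penicillin-streptomycin, 37 °C, 5% CO2. Seeded 10,000-25,000 cells/well, next day exposed to half-log serial dilutions (100 µM to 100 nM) in 1% DMSO final, with untreated controls. After 24 or 48 h, MTT 0.5 mg/mL for 3–4 h at 37 °C; formazan dissolved in DMSO/EtOH 1:1, absorbance 570 nm.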

[6] = Cytotoxicity against human SH-SY5Y cells assessed as inhibition of cell viability incubated for 48 hrs by MTT assay; format: toxicity, cell-based; procedure, shortened: as §1
[7] = Cytotoxicity against human HepG2 cells assessed as inhibition of cell viability incubated for 48 hrs by MTT assay; format: toxicity, cell-based; procedure, shortened: as §1
[8] = Cytotoxicity against human HepG2 cells assessed as inhibition of cell viability incubated for 24 hrs by MTT assay; format: toxicity, cell-based; procedure, shortened: as §1
[9] = Metal chelating activity assessed as compound-Zn2+ complex formation at compound:Zn2+ concentration ratio of 1:1 in DMSO-d6/D2O medium by 1H-NMR analysis
Homo sapiens = species: Homo sapiens; assay: Selectivity index, ratio of IC50 for human BuChE to IC50 for human AChE
[10] = Metal chelating activity assessed as Cu2+-compound complex formation at Cu2+:compound concentration ratio of 1:1 to 1:2 in 30% DMSO/water medium by pH potentiometric analysis
Procedure, shortened: (§2)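 Cu2+ binding measured by pH-potentiometric titration in 30% w/w DMSO/H2O at 25.0 ± 0.1 °C, ionic strength 0.1 M KCl, with 0.08 M KOH as titrant. Ligand concentration was 4.4×10^-4 M, with Cu:L ratios of 0:1, 1:1 and 1:2. Glass and Ag/AgCl electrodes were checked by HCl/KOH calibration (Gran's method), pKw 14.66. Protonation and complex stability constants came from fitting the data to an equilibrium model.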

Acetylcholinesterase [11] = biological target: T2, Acetylcholinesterase; assay: Potency index, ratio of donepezil IC50 to test compound IC50 for inhibition of human AChE by Ellman's spectrophotometric method
[12] = Metal chelating activity assessed as Cu2+-compound complex formation by measuring global formation constant, log(beta)(CumHhLl) in 30% DMSO/water medium by pH potentiometric analysis; procedure, shortened: as §2
[13] = Metal chelating activity assessed as compound-Cu2+ complex formation at stoichiometric ratio of 1:1 in 30% w/w DMSO/H2O medium by ESI-MS spectral analysis
Procedure, shortened: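 ESI-MS on an ion-trap instrument in positive and negative ion modes of Cu2+:ligand 1:1 solution in 30% w/w DMSO/H2O. Ligand concentration 2.6×10^-4 M, pH 5.68. Spray voltage ±4.5 kV, capillary temperature 280 °C, N2 sheath gas.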

[14] = Protonation constant of the compound, logKi in 30% w/w DMSO/H2O medium; format: physicochemical
Procedure, shortened: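 pH-potentiometric titration in 30% w/w DMSO/H2O at 25.0 ± 0.1 °C, ionic strength 0.1 M KCl, titrant 0.08 M KOH, ligand 4.4×10^-4 M. Glass and Ag/AgCl electrodes conditioned in DMSO/water mixtures and calibrated by HCl/KOH titration (Gran's method); pKw 14.66. Stepwise protonation constants obtained by fitting the titration data.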

Cholinesterase [15] = biological target: T3, Cholinesterase; assay: Potency index, ratio of donepezil IC50 to test compound IC50 for inhibition of human BuChE by Ellman's spectrophotometric method
Cholinesterase [16] = biological target: T3, Cholinesterase; assay: Inhibition of human BuChE at 10 uM by Ellman's spectrophotometric method
Procedure, shortened: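 Percent inhibition of human BChE at a fixed 10 μM inhibitor concentration, by modified Ellman spectrophotometric assay in 96-well format. Incubations were run in duplicate. Values are the mean ± SEM of three independent experiments.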

Structure (SMILES) | IC50 [1] [µM] | IC50 (Acetylcholinesterase [2]) [µM] | IC50 (Cholinesterase [3]) [µM] | inhibition (Cholinesterase [16]) [%] | further results
O=C(COc1ccc(CCc2ccccc2)cc1)NCC1CCN(Cc2ccccc2)CC1 | 23.8 | 0.135 | 5.08 |  | 
O=C(COc1ccccc1C(F)(F)F)NCCN1CCN(Cc2ccccc2)CC1 | 55.1 | 0.136 | 0.503 |  | 
O=C(COc1ccc(Cl)cc1)NCC1CCN(Cc2ccccc2)CC1 | 20.9 | 1.68 | 5.61 |  | inhibition [4]: 30%; IC50 at 24 h [5]: > 100 µM; IC50 at 48 h [6]: > 100 µM; IC50 at 48 h [7]: > 100 µM; IC50 at 24 h [8]: > 100 µM
O=C(COc1ccc(Cl)cc1)NCCN1CCN(Cc2ccccc2)CC1 | > 100 | 0.189 | 2.15 |  | inhibition [4]: 30%
O=C(Oc1ccc([N+](=O)[O-])cc1)N1CCN(Cc2cccc(Oc3ccccc3)c2)CC1 | 0.019 |  |  |  | 
O=C(COc1ccc(Cl)cc1[N+](=O)[O-])NCCN1CCN(Cc2ccccc2)CC1 | 41.6 | 0.0008 | 1.41 |  | Activity [9]: Active; Ratio IC50 (Homo sapiens): 1760; Activity [10]: Active; Ratio IC50 (Acetylcholinesterase [11]): 21; IC50 at 24 h [5]: > 100 µM; log(activity) [12]: -1.81; IC50 at 48 h [6]: > 100 µM; IC50 at 48 h [7]: > 100 µM; IC50 at 24 h [8]: > 100 µM; Activity [13]: Active; log(activity) [14]: 2.89; Ratio IC50 (Cholinesterase [15]): 3
O=C(COc1ccc(Cl)cc1[N+](=O)[O-])NCC1CCN(Cc2ccccc2)CC1 | 23.3 | 0.122 | 4.7 |  | 
Cc1cc(Br)cc(C)c1OCC(=O)NCCN1CCN(Cc2ccccc2)CC1 | 40.8 | 0.09 | 4.1 |  | 
COc1ccc(OCC(=O)NCCN2CCN(Cc3ccccc3)CC2)cc1 | 51.9 | 0.3 |  | 25 | inhibition [4]: 30%
O=C(COc1cc(F)ccc1[N+](=O)[O-])NCC1CCN(Cc2ccccc2)CC1 | 28.1 | 0.103 |  | 54 | 
O=C(COc1ccc(-c2ccccc2)cc1)NCC1CCN(Cc2ccccc2)CC1 | 23.3 | 1.7 | 5.58 |  | 
O=C(COc1ccc(Cc2ccccc2)cc1)NCCN1CCN(Cc2ccccc2)CC1 | 23.6 | 0.993 |  | 29 | 
O=C(COc1ccc(CCc2ccccc2)cc1)NCCN1CCN(Cc2ccccc2)CC1 | 16.8 | 0.9 |  | 45 | inhibition [4]: 30%; IC50 at 24 h [5]: 27.8 µM; IC50 at 48 h [6]: 34.8 µM; IC50 at 48 h [7]: 15.8 µM; IC50 at 24 h [8]: 41.6 µM
O=C(COc1ccc([N+](=O)[O-])cc1)NCC1CCN(Cc2ccccc2)CC1 | 28.5 | 0.509 |  | 24 | 
O=C(COc1ccc(Cc2ccccc2)cc1)NCC1CCN(Cc2ccccc2)CC1 | 21.9 | 1.27 |  | 37 | 
Cc1cc(Br)cc(C)c1OCC(=O)NCC1CCN(Cc2ccccc2)CC1 | 28.6 | 0.595 | 2.22 |  | 
O=C(COc1ccc([N+](=O)[O-])cc1)NCCN1CCN(Cc2ccccc2)CC1 | 43.9 | 0.042 |  |  | inhibition [4]: 30%
O=C(COc1ccccc1C(F)(F)F)NCC1CCN(Cc2ccccc2)CC1 | 38.2 | 0.767 | 1.02 |  | 
O=C(COc1cc(F)ccc1[N+](=O)[O-])NCCN1CCN(Cc2ccccc2)CC1 | 49.6 | 0.0028 | 5.01 |  | Ratio IC50 (Homo sapiens): 1790; Ratio IC50 (Acetylcholinesterase [11]): 6; IC50 at 24 h [5]: > 100 µM; IC50 at 48 h [6]: > 100 µM; IC50 at 48 h [7]: > 100 µM; IC50 at 24 h [8]: > 100 µM
O=C(COc1ccc(-c2ccccc2)cc1)NCCN1CCN(Cc2ccccc2)CC1 | 63.9 | 0.735 | 0.969 |  | 
COc1ccc(OCC(=O)NCC2CCN(Cc3ccccc3)CC2)cc1 | 40.8 | 0.88 |  | 55 | 
